The source of these data is publication PMC3313494 (Journal of the American Chemical Society, 2012).

As a reminder, the Km is the substrate concentration at which the rate is half of its maximum.

Ends that are not written are not given here.

One assay has as its system sirtuins. Briefly: Turnover of biotin-NAD as NAD alternate substrate. The note with it: 6-biotin-17-NAD; Supplemental Figure S12. It is filed as biochemical.
The next assay deals with monoamine oxidases. As to conditions: used in the treatment of clinical depression; cited from earlier work.
A further assay deals with T1, SIRT1 (Homo sapiens, UniProt Q96EB6).
T1 sequence (Q96EB6 1-747): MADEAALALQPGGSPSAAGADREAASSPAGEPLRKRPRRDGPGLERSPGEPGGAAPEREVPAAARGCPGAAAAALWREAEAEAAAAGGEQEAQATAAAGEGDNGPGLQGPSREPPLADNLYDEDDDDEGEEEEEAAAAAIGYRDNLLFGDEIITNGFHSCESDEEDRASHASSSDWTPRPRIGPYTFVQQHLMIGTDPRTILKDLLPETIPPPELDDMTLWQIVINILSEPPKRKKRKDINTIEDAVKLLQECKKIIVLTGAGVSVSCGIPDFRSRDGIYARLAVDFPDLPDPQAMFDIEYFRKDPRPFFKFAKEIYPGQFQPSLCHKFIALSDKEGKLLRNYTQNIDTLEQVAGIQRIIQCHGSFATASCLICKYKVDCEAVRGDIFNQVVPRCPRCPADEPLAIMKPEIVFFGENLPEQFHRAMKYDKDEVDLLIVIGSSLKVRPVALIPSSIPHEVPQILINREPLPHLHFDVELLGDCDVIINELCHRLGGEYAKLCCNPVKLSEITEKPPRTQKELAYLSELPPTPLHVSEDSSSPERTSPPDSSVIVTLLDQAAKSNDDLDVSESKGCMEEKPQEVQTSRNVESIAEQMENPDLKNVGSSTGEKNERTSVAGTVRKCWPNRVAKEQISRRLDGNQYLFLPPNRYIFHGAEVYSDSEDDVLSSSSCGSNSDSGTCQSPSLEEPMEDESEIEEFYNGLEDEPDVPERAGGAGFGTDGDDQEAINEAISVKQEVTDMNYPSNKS
Briefly: HPLC deacetylation assay, SIRT1. It is filed as biochemical. The note with it: 0.07 μM (1U) SIRT1, 500 μM NAD, peptide 0–500 μM, pH 8.0, 37°C, 0–20 min, at least duplicate.

In a further assay the target is Sir2Tm (Thermotoga maritima, UniProt Q9WYW0). Put plainly: HPLC deacetylation assay, Sir2Tm. It is filed as biochemical, bacterial. The note with it: pH 8.0, 37°C. The method, boiled down: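 Enzyme addition at 37°C started the reaction; Sir2Tm was refolded from inclusion bodies, ~90% pure. Aliquots at 0, 5, 10, 20 min were acid-quenched, urea-treated, ultrafiltered and resolved by C18 reverse-phase HPLC; integrated peak areas gave rate constants.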
Sir2Tm, sequence (Q9WYW0 whole entry): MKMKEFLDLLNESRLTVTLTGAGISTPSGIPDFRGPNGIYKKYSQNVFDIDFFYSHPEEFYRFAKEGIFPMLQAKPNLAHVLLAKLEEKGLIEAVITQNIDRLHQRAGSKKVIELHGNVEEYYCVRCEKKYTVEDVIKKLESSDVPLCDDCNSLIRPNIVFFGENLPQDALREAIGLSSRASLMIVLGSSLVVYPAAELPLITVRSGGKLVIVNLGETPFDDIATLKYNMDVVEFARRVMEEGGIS

Consider 6-biotin-17-NAD, for which the “use as NAD alternate substrate by sirtuins” value with sirtuins is “can be turned over by sirtuins as an NAD alternate substrate”.

For the compound `NNCCc1ccccc1` [phenethylhydrazine], the monoamine oxidase inhibition result in the assay with monoamine oxidases is given as “well-established inhibitor of monoamine oxidases”.

As for “K382KAc: corresponding natural acetylated substrate, p53 (372–389) peptide containing acetyl-lysine at 382 (KKGQSTSRHKK(Ac)LMFKTEG; UniProt P04637 372-389, looked up, fragment)”, the “deacetylation rate (apparent kcat)” value in the assay with SIRT1 stood at 0.205 ± 0.012 s⁻¹; with Sir2Tm (0.3–0.15 μM Sir2Tm, 500 μM NAD, peptide 0–500 μM, 0–20 min, HPLC, at least duplicate), 0.18 ± 0.025 s⁻¹. Moreover, the Michaelis constant (Km) with Sir2Tm (steady-state kinetics, Sir2Tm, 0.5 mM NAD, p53 (372–389) peptides) is 71.8 ± 24.5 µM.
